Source: ChEMBL document CHEMBL1629649, “Multiple regulatory pathways associated with high-level ciprofloxacin and multidrug resistance in Salmonella enterica serovar enteritidis: involvement of RamA and other global regulators” (2009)
Values after ≈ are worked out from the molar mass of the structure shown.

Key:
Format in all cases: functional, Salmonella enterica subsp. enterica serovar Enteritidis
Salmonella enteritidis [1] = assay: Antimicrobial activity against acrB::aph-deficient Salmonella enterica serovar enteritidis isolate 4931 harboring gyrA D87Y mutant gene by Etest
Summary of the method: (§1)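 Deletions (acrB, marA, soxS or ramA) were moved from SL1344 mutants into the isolates by P22 phage transduction. Transductants were selected on LB agar with 50 µg/ml kanamycin, and insertion of the kanamycin resistance gene was confirmed by PCR. MICs were then determined by Etest.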

Salmonella enteritidis [2] = assay: Antimicrobial activity against acrB::aph-deficient Salmonella enterica serovar enteritidis isolate 51 harboring gyrA D87Y mutant gene by Etest; summary of the method: as §1
Salmonella enteritidis [3] = assay: Antimicrobial activity against acrB::aph-deficient ciprofloxacin-resistant Salmonella enterica serovar enteritidis isolate 5408-cip harboring gyrA D87Y, gyrB E466D, parE V461G mutant gene by Etest; summary of the method: as §1
Salmonella enteritidis [4] = assay: Antimicrobial activity against Salmonella enterica serovar enteritidis isolate NCTC 13349 by Etest
Salmonella enteritidis [5] = assay: Antimicrobial activity against soxS::aph-deficient ciprofloxacin-resistant Salmonella enterica serovar enteritidis isolate 104-cip harboring gyrA D87Y,S83F mutant gene by Etest; summary of the method: as §1
Salmonella enteritidis [6] = assay: Antimicrobial activity against acrB::aph-deficient Salmonella enterica serovar enteritidis isolate 5408 harboring gyrA D87Y mutant gene by Etest; summary of the method: as §1
Salmonella enteritidis [7] = assay: Antimicrobial activity against Salmonella enterica serovar enteritidis isolate CUH52 by Etest
Salmonella enteritidis [8] = assay: Antimicrobial activity against marA::aph-deficient ciprofloxacin-resistant Salmonella enterica serovar enteritidis isolate 104-cip harboring gyrA D87Y,S83F mutant gene by Etest; summary of the method: as §1
Salmonella enteritidis [9] = assay: Antimicrobial activity against Salmonella enterica serovar enteritidis isolate 51 harboring gyrA D87Y mutant gene by Etest
Salmonella enteritidis [10] = assay: Antimicrobial activity against Salmonella enterica serovar enteritidis isolate 104 harboring gyrA gene by Etest
Salmonella enteritidis [11] = assay: Antimicrobial activity against ciprofloxacin-resistant Salmonella enterica serovar enteritidis isolate 104-cip harboring gyrA gene by Etest
Summary of the method: (§2)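 Wild-type alleles of the target genes were carried on plasmids and introduced into the ciprofloxacin-selected mutants by electrotransformation. Transformants were selected on LB agar with 50 µg/ml kanamycin at 37°C overnight. Quinolone MICs of the transformants were read by Etest strips alongside those of the parent and mutant strains.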

Salmonella enteritidis [12] = assay: Antimicrobial activity against Salmonella enterica serovar enteritidis isolate CUH48 by Etest
Salmonella enteritidis [13] = assay: Antimicrobial activity against ciprofloxacin-resistant Salmonella enterica serovar enteritidis isolate 5408-cip harboring parE gene gyrA D87Y, gyrB E466D mutant gene by Etest; summary of the method: as §2
Salmonella enteritidis [14] = assay: Antimicrobial activity against ciprofloxacin-resistant Salmonella enterica serovar enteritidis isolate 5408-cip harboring gyrA gene, gyrB E466D, parE V461G mutant gene by Etest; summary of the method: as §2
Salmonella enteritidis [15] = assay: Antimicrobial activity against ciprofloxacin-resistant Salmonella enterica serovar enteritidis isolate 5408-cip harboring gyrB gene gyrA D87Y, parE V461G mutant gene by Etest; summary of the method: as §2
Salmonella enteritidis [16] = assay: Antimicrobial activity against Salmonella enterica serovar enteritidis isolate 54 harboring gyrA D87Y mutant gene by Etest
Salmonella enteritidis [17] = assay: Antimicrobial activity against Salmonella enterica serovar enteritidis isolate 58 harboring gyrA D87Y mutant gene by Etest
Salmonella enteritidis [18] = assay: Antimicrobial activity against ramA::aph-deficient ciprofloxacin-resistant Salmonella enterica serovar enteritidis isolate 5408-cip harboring gyrA D87Y, gyrB E466D, parE V461G mutant gene by Etest; summary of the method: as §1
Salmonella enteritidis [19] = assay: Antimicrobial activity against Salmonella enterica serovar enteritidis isolate 5408 harboring gyrA gene by Etest
Salmonella enteritidis [20] = assay: Antimicrobial activity against acrB::aph-deficient Salmonella enterica serovar enteritidis isolate 104 harboring gyrA D87Y mutant gene by Etest; summary of the method: as §1
Salmonella enteritidis [21] = assay: Antimicrobial activity against acrB::aph-deficient ciprofloxacin-resistant Salmonella enterica serovar enteritidis isolate 104-cip harboring gyrA D87Y,S83F mutant gene by Etest; summary of the method: as §1
Salmonella enteritidis [22] = assay: Antimicrobial activity against acrB::aph-deficient Salmonella enterica serovar enteritidis isolate CUH60 harboring gyrA D87Y mutant gene by Etest; summary of the method: as §1
Salmonella enteritidis [23] = assay: Antimicrobial activity against Salmonella enterica serovar enteritidis isolate 104 harboring gyrA D87Y mutant gene by Etest
Salmonella enteritidis [24] = assay: Antimicrobial activity against Salmonella enterica serovar enteritidis isolate 4931 harboring gyrA D87Y mutant gene by Etest
Salmonella enteritidis [25] = assay: Antimicrobial activity against ciprofloxacin-resistant Salmonella enterica serovar enteritidis isolate 5408-cip harboring gyrA D87Y, gyrB E466D, parE V461G mutant gene by Etest
Salmonella enteritidis [26] = assay: Antimicrobial activity against Salmonella enterica serovar enteritidis isolate 5408 harboring gyrA D87Y mutant gene by Etest
Salmonella enteritidis [27] = assay: Antimicrobial activity against Salmonella enterica serovar enteritidis isolate 104-cip harboring gyrA D87Y,S83F mutant gene by Etest
Salmonella enteritidis [28] = assay: Antimicrobial activity against Salmonella enterica serovar enteritidis isolate CUH60 harboring gyrA D87Y mutant gene by Etest

SMILES	MIC (Salmonella enteritidis [1])	MIC (Salmonella enteritidis [2])	MIC (Salmonella enteritidis [3])	MIC (Salmonella enteritidis [4])	MIC (Salmonella enteritidis [5])	MIC (Salmonella enteritidis [6])	MIC (Salmonella enteritidis [7])	MIC (Salmonella enteritidis [8])	MIC (Salmonella enteritidis [9])	MIC (Salmonella enteritidis [10])	MIC (Salmonella enteritidis [11])	MIC (Salmonella enteritidis [12])	MIC (Salmonella enteritidis [13])	MIC (Salmonella enteritidis [14])	MIC (Salmonella enteritidis [15])	MIC (Salmonella enteritidis [16])	MIC (Salmonella enteritidis [17])	MIC (Salmonella enteritidis [18])	MIC (Salmonella enteritidis [19])	MIC (Salmonella enteritidis [21])	other results
O=C(O)c1cn(C2CC2)c2cc(N3CCNCC3)c(F)cc2c1=O [CIPROFLOXACIN]	0.047 µg/mL (≈ 0.142 µM)	0.032 µg/mL (≈ 0.0966 µM)	0.5 µg/mL (≈ 1.51 µM)	0.023 µg/mL (≈ 0.0694 µM)	1.5 µg/mL (≈ 4.53 µM)	0.047 µg/mL (≈ 0.142 µM)	0.016 µg/mL (≈ 0.0483 µM)	4 µg/mL (≈ 12.1 µM)	0.19 µg/mL (≈ 0.573 µM)	0.047 µg/mL (≈ 0.142 µM)	0.094 µg/mL (≈ 0.284 µM)	0.016 µg/mL (≈ 0.0483 µM)	> 32 µg/mL	1 µg/mL (≈ 3.02 µM)	3 µg/mL (≈ 9.05 µM)	0.19 µg/mL (≈ 0.573 µM)	0.125 µg/mL (≈ 0.377 µM)	4 µg/mL (≈ 12.1 µM)	0.032 µg/mL (≈ 0.0966 µM)	0.38 µg/mL (≈ 1.15 µM)	MIC (Salmonella enteritidis [20]): 0.032 µg/mL (≈ 0.0966 µM); MIC (Salmonella enteritidis [22]): 0.032 µg/mL (≈ 0.0966 µM)
CCn1cc(C(=O)O)c(=O)c2ccc(C)nc21 [NALIDIXIC ACID]	32 µg/mL (≈ 138 µM)	32 µg/mL (≈ 138 µM)	> 256 µg/mL	8 µg/mL (≈ 34.4 µM)	> 256 µg/mL	32 µg/mL (≈ 138 µM)	3 µg/mL (≈ 12.9 µM)	> 256 µg/mL	> 256 µg/mL	4 µg/mL (≈ 17.2 µM)	8 µg/mL (≈ 34.4 µM)	6 µg/mL (≈ 25.8 µM)	> 256 µg/mL	> 256 µg/mL	> 256 µg/mL	> 256 µg/mL	> 256 µg/mL	> 256 µg/mL	4 µg/mL (≈ 17.2 µM)	> 256 µg/mL	MIC (Salmonella enteritidis [23]): > 256 µg/mL; MIC (Salmonella enteritidis [24]): > 256 µg/mL; MIC (Salmonella enteritidis [25]): > 256 µg/mL; MIC (Salmonella enteritidis [26]): > 256 µg/mL; MIC (Salmonella enteritidis [27]): > 256 µg/mL; MIC (Salmonella enteritidis [28]): > 256 µg/mL; MIC (Salmonella enteritidis [20]): 32 µg/mL (≈ 138 µM); MIC (Salmonella enteritidis [22]): 24 µg/mL (≈ 103 µM)
CN(C)[C@@H]1C(O)=C(C(N)=O)C(=O)[C@@]2(O)C(O)=C3C(=O)c4c(O)cccc4[C@@](C)(O)[C@H]3C[C@@H]12 [TETRACYCLINE]	–	–	0.094 µg/mL (≈ 0.212 µM)	–	0.75 µg/mL (≈ 1.69 µM)	–	–	1.5 µg/mL (≈ 3.38 µM)	–	–	–	–	–	–	–	–	–	1 µg/mL (≈ 2.25 µM)	–	0.25 µg/mL (≈ 0.563 µM)	MIC (Salmonella enteritidis [23]): 1 µg/mL (≈ 2.25 µM); MIC (Salmonella enteritidis [25]): 1.5 µg/mL (≈ 3.38 µM); MIC (Salmonella enteritidis [26]): 1 µg/mL (≈ 2.25 µM); MIC (Salmonella enteritidis [27]): 12 µg/mL (≈ 27 µM)
